# Laboratory results: PMC7693203 (Epilepsia, 2020)
# Read-outs that look alike come from different tables or passages of the source. Marks after values point to notes of the source that are not given here.
# What was measured:
# [1] = cited from earlier work
# [2] = cited from earlier work; for Abdominal pain / Chromaturia / Diarrhea / Fatigue / Flatulence / Headache / Hepatic enzyme increased / Nausea / Somnolence: healthy volunteers
# [3] = result in words; cited from earlier work
# [4] = molecular target: T1, CYP3A4 (Homo sapiens, UniProt P08684); details: result in words, cited from earlier work
# [5] = molecular target: T1, CYP3A4; details: result in words
# [6] = cited from earlier work; remark: listed apart in the source
# [7] = not given; remark: listed apart in the source
# [8] = Other safety parameters for all six trials; format: in vivo, human; details: result in words
# In short: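 Safety was assessed in open-label, fixed-sequence phase 1 trials in healthy volunteers and in randomized, double-blind, placebo-controlled phase 2 trials in epilepsy patients. Assessments covered treatment-emergent adverse events, clinical laboratory evaluations, vital signs, 12-lead ECGs, physical examinations and the C-SSRS questionnaire. The safety population comprised subjects given at least one dose. In CYP3A4 trials, volunteers also needed at least one postdose assessment.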
# [9] = not given; remark: listed apart in the source
# [10] = system: CYP3A4/2C19; assay: clinical; details: human, in vivo, 750 mg
# [11] = system: UGT1A9; details: in vitro; result in words; cited from earlier work
# [12] = molecular target: T2, CYP2C19 (Homo sapiens, UniProt P33261)
# [13] = molecular target: T2, CYP2C19; assay: clinical; details: in vivo, 750 mg
# [14] = molecular target: T2, CYP2C19; details: human liver microsomes; result in words; cited from earlier work
# [15] = trial 1447, patients with epilepsy, N = 28
# [16] = trial 1447, patients with epilepsy, N = 34
# [17] = trial 1543, healthy volunteers, N = 77
# [18] = trial 1543 groups 1 + 2 (DDI CLB), n = 27
# [19] = trial 1543 groups 3 + 4 (DDI STP), n = 24
# [20] = trial 1543 groups 5 + 6 (DDI VPA), n = 26
# [21] = trial 17075, healthy volunteers, N = 32
# [22] = trial 1428, patients with epilepsy, N = 16
# [23] = trial 1428, patients with epilepsy, N = 20
# [24] = trial 17028, healthy volunteers, N = 16
# [25] = trial 17074, healthy volunteers, N = 16
# T1 sequence (P08684 whole entry): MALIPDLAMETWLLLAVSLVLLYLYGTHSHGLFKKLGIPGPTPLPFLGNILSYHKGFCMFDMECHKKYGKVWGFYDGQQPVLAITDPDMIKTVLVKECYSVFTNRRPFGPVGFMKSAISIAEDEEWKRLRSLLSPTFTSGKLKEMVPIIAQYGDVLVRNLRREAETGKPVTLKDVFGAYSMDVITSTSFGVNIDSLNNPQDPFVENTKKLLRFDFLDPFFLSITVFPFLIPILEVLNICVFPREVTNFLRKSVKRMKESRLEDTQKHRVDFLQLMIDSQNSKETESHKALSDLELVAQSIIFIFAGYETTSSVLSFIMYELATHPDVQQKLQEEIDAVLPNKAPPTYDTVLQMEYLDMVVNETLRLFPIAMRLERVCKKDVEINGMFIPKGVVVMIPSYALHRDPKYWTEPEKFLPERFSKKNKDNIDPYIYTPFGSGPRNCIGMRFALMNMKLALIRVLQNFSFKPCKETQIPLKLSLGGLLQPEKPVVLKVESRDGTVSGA
# T2 sequence (P33261 whole entry): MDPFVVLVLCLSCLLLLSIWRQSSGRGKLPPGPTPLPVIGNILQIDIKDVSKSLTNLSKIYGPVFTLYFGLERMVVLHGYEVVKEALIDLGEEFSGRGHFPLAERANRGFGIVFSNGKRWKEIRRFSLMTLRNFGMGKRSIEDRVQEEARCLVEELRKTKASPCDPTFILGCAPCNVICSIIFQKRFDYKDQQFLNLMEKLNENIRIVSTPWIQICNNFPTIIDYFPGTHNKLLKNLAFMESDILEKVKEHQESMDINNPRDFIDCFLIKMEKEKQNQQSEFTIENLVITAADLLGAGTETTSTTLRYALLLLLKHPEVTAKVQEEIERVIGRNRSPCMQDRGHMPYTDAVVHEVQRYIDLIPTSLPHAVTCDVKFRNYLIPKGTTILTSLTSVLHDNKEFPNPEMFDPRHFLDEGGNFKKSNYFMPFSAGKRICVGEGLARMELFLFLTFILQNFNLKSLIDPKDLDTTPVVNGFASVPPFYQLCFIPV
smiles,measurement,setting,value
"C=C(C)[C@@H]1CCC(C)=C[C@H]1c1c(O)cc(CCCCC)cc1O [CBD, cannabidiol]",patients with epilepsy reporting AEs,"[1]; trial 1447, of 34",68%
same,Abdominal pain,[1]; [15],0 (0) n (%)
same,Chromaturia,[1]; [15],0 (0) n (%)
same,Diarrhea,[1]; [15],16 (57) n (%)
same,Fatigue,[1]; [15],3 (11) n (%)
same,Flatulence,[1]; [15],0 (0) n (%)
same,Headache,[1]; [15],0 (0) n (%)
same,Hepatic enzyme increased,[1]; [15],0 (0) ^e n (%)
same,Nausea,[1]; [15],4 (14) n (%)
same,Somnolence,[1]; [15],1 (4) n (%)
same,AEs leading to withdrawal,[1]; [16],2 (6) n (%)
same,Death,[1]; [16],0 (0) n (%)
same,Patient with at least 1 AE,[1]; [16],23 (68) n (%)
same,Serious AEs,[1]; [16],2 (6) n (%)
same,Severe AEs,[1]; [16],1 (3) n (%)
same,elevations in transaminase levels reported as AEs,[1]; trial 1447,three
same,AEs leading to withdrawal,[2]; [17],6 (8) n (%)
same,Death,[2]; [17],0 (0) n (%)
same,Patient with at least 1 AE,[2]; [17],72 (94) n (%)
same,Serious AEs,[2]; [17],0 (0) n (%)
same,Severe AEs,[2]; [17],2 (3) n (%)
same,subjects who experienced an AE of rash,"[2]; trial 1543, of 77, early in the trial",12%
same,healthy volunteers who experienced an AE,"[2]; trial 1543, of 77",94%
same,elevations in transaminase levels as AEs or laboratory evaluations,"[2]; trial 1543, result in words",no reports
same,Abdominal pain,[2]; [18],7 (26) n (%)
same,Chromaturia,[2]; [18],0 (0) n (%)
same,Diarrhea,[2]; [18],7 (26) n (%)
same,Fatigue,[2]; [18],14 (52) n (%)
same,Flatulence,[2]; [18],0 (0) n (%)
same,Headache,[2]; [18],13 (48) n (%)
same,Hepatic enzyme increased,[2]; [18],0 (0) n (%)
same,Nausea,[2]; [18],8 (30) n (%)
same,Somnolence,[2]; [18],5 (19) n (%)
same,Abdominal pain,[2]; [19],7 (29) n (%)
same,Chromaturia,[2]; [19],0 (0) n (%)
same,Diarrhea,[2]; [19],13 (54) n (%)
same,Fatigue,[2]; [19],8 (33) n (%)
same,Flatulence,[2]; [19],6 (25) n (%)
same,Headache,[2]; [19],9 (38) n (%)
same,Hepatic enzyme increased,[2]; [19],0 (0) n (%)
same,Nausea,[2]; [19],6 (25) n (%)
same,Somnolence,[2]; [19],8 (33) n (%)
same,Abdominal pain,[2]; [20],7 (27) n (%)
same,Chromaturia,[2]; [20],0 (0) n (%)
same,Diarrhea,[2]; [20],15 (58) n (%)
same,Fatigue,[2]; [20],14 (54) n (%)
same,Flatulence,[2]; [20],1 (4) n (%)
same,Headache,[2]; [20],8 (31) n (%)
same,Hepatic enzyme increased,[2]; [20],0 (0) n (%)
same,Nausea,[2]; [20],8 (31) n (%)
same,Somnolence,[2]; [20],7 (27) n (%)
same,PPB when VPA and CBD are combined in vitro,[3],not affected
same,inhibition of CYP3A4,[4]; human liver microsomes,potently inhibits
same,inhibition of CYP3A4,[4]; in vitro data,potent inhibitor
same,AEs leading to withdrawal,[21],0 (0) n (%)
same,Abdominal pain,[21],2 (6) n (%)
same,Chromaturia,[21],0 (0) n (%)
same,Death,[21],0 (0) n (%)
same,Diarrhea,[21],3 (9) n (%)
same,Fatigue,[21],2 (6) n (%)
same,Flatulence,[21],0 (0) n (%)
same,Headache,[21],6 (19) n (%)
same,Hepatic enzyme increased,[21],0 (0) ^c n (%)
same,Nausea,[21],2 (6) n (%)
same,Patient with at least 1 AE,[21],20 (63) n (%)
same,Serious AEs,[21],0 (0) n (%)
same,Severe AEs,[21],0 (0) n (%)
same,Somnolence,[21],3 (9) n (%)
same,healthy volunteers reporting AEs,"trial 17075, overall, 32 subjects, CBD as two single doses",63%
same,healthy volunteers reporting AEs,"trial 17075 FLU arm, overall, of 16",44%
same,healthy volunteers reporting AEs,"trial 17075 ITC arm, overall, of 16",81%
same,clearance with concomitant ITC,[5],unaffected
same,effect of concomitant steady‐state ITC on exposure,[5],did not affect
same,t ½ with concomitant ITC,[5],unaffected
same,patients with epilepsy reporting AEs,"[6]; trial 1428, of 20",75%
same,Abdominal pain,[6]; [22],1 (6) n (%)
same,Chromaturia,[6]; [22],0 (0) n (%)
same,Diarrhea,[6]; [22],6 (38) n (%)
same,Fatigue,[6]; [22],1 (6) n (%)
same,Flatulence,[6]; [22],0 (0) n (%)
same,Headache,[6]; [22],1 (6) n (%)
same,Hepatic enzyme increased,[6]; [22],0 (0) ^d n (%)
same,Nausea,[6]; [22],3 (19) n (%)
same,Somnolence,[6]; [22],2 (13) n (%)
same,AEs leading to withdrawal,[6]; [23],1 (5) n (%)
same,Death,[6]; [23],0 (0) n (%)
same,Patient with at least 1 AE,[6]; [23],15 (75) n (%)
same,Serious AEs,[6]; [23],1 (5) n (%)
same,Severe AEs,[6]; [23],1 (5) n (%)
same,elevation in AST levels observed,[7]; trial 17028,four
same,elevations in alanine aminotransferase levels observed,[7]; trial 17028,three
same,AEs leading to withdrawal,[7]; [24],2 (13) n (%)
same,Abdominal pain,[7]; [24],2 (13) n (%)
same,Chromaturia,[7]; [24],0 (0) n (%)
same,Death,[7]; [24],0 (0) n (%)
same,Diarrhea,[7]; [24],6 (38) n (%)
same,Fatigue,[7]; [24],3 (19) n (%)
same,Flatulence,[7]; [24],0 (0) n (%)
same,Headache,[7]; [24],4 (25) n (%)
same,Hepatic enzyme increased,[7]; [24],4 (25) n (%)
same,Nausea,[7]; [24],2 (13) n (%)
same,Patient with at least 1 AE,[7]; [24],15 (94) n (%)
same,Serious AEs,[7]; [24],0 (0) n (%)
same,Severe AEs,[7]; [24],0 (0) n (%)
same,Somnolence,[7]; [24],5 (31) n (%)
same,healthy volunteers with elevations in transaminase levels reported as AEs,"[7]; trial 17028, of 16",25%
same,healthy volunteers reporting AEs,"[7]; trial 17028, of 16, CBD as multiple doses",94%
same,instances that met Hy’s law criteria for potential drug‐induced liver injury,[8],no instances
same,suicidal ideation or behavior by C‐SSRS,[8],No suicidal ideation or behavior
same,AEs leading to withdrawal,[9]; [25],0 (0) n (%)
same,Abdominal pain,[9]; [25],0 (0) n (%)
same,Death,[9]; [25],0 (0) n (%)
same,Diarrhea,[9]; [25],3 (19) n (%)
same,Fatigue,[9]; [25],0 (0) n (%)
same,Flatulence,[9]; [25],0 (0) n (%)
same,Headache,[9]; [25],2 (13) n (%)
same,Hepatic enzyme increased,[9]; [25],0 (0) n (%)
same,Nausea,[9]; [25],4 (25) n (%)
same,Patient with at least 1 AE,[9]; [25],16 (100) n (%)
same,Serious AEs,[9]; [25],0 (0) n (%)
same,Severe AEs,[9]; [25],0 (0) n (%)
same,Somnolence,[9]; [25],4 (25) n (%)
same,Chromaturia,"[9]; trial 17074, healthy volunteers, N = 16, rifampicin coadministered",13 (81) n (%)
same,healthy volunteers reporting AEs,"[9]; trial 17074, overall, 16 subjects, CBD as two single doses",100%
same,healthy volunteers reporting AEs,"[9]; trial 17074, after CBD alone, during RIF treatment, or after CBD and RIF, of 16",44%
same,elevations in transaminase levels as AEs or laboratory evaluations,"[9]; trial 17074, result in words",no reports
same,half-life,[10],32.5 h
same,inhibition of UGT1A9,[11],potently inhibits
same,clearance with concomitant FLU,[12]; result in words,not affected
same,t ½ with concomitant FLU,[12]; result in words,not affected
same,increase in AUCtau with concomitant steady‐state FLU,[12]; single dose of CBD,21%
same,increase in C max with concomitant steady‐state FLU,[12]; single dose of CBD,24%
same,half-life,[13],51.2 h
same,inhibition of CYP2C19,[14],potently inhibits
